Reference: ChEMBL document CHEMBL4190402, “Development of a Novel Human Parathyroid Hormone Receptor 1 (hPTHR1) Agonist (CH5447240), a Potent and Orally Available Small Molecule for Treatment of Hypoparathyroidism” (J Med Chem, 2018)
≈ marks a conversion by molar mass, not a printed value. Calls of active or inactive are those of the source. The rule behind the calls is not given here.

Tests used:
[1] = target: T1, Parathyroid hormone/parathyroid hormone-related peptide receptor (Homo sapiens) (UniProt Q03431); test: Agonist activity at human PTHR1 expressed in HKRKB7 cells assessed as accumulation of intracellular cAMP at 1 mM after 20 mins by enzyme immunoassay relative to human PTH (1 to 34 residues); assay type: functional, cell-based
T1 sequence (whole entry): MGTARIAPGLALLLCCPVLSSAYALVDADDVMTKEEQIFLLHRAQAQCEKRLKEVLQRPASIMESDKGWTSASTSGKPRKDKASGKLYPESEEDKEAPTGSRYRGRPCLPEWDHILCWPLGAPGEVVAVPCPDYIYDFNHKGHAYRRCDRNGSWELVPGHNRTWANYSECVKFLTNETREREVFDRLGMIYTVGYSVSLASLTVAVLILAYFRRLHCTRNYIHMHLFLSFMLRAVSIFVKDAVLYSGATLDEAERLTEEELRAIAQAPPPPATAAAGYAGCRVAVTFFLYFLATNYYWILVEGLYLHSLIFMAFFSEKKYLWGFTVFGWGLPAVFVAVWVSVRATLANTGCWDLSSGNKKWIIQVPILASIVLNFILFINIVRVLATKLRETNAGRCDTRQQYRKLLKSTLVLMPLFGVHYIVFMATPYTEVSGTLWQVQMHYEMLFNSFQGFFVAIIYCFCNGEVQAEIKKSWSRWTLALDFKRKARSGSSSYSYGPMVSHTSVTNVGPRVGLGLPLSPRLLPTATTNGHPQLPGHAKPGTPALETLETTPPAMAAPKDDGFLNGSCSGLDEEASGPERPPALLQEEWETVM
Outline: (§1)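 HKRK-B7 cells (LLC-PK1 stably expressing hPTHR1), 1.0 x 10^3 per well, seeded overnight, then exposed to serially diluted compound in McCoy's 5A with 2 mg/ml BSA, 1 mmol/l IBMX and 2 mmol/l HEPES for 20 min at 37°C. Cells washed, frozen, lysed in 50 mmol/l HCl, cAMP read by EIA.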

LLC-PK1 = test: Induction of cAMP production in porcine LLC-PK1 cells after 20 mins by enzyme immunoassay; assay type: functional, cell-based; conditions: Sus scrofa
Outline: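 Counter-screen on parent LLC-PK1 cells lacking hPTHR1. Conditions match the HKRK-B7 assay: 20 min at 37°C in IBMX-containing assay medium, then cAMP read by EIA.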

[2] = target: T2, Parathyroid hormone/parathyroid hormone-related peptide receptor (Homo sapiens, UniProt Q03431); test: (§2) Agonist activity at human PTHR1 expressed in HKRKB7 cells assessed as accumulation of intracellular cAMP after 20 mins by enzyme immunoassay; assay type: functional, cell-based; outline: as §1
T2 sequence (Q03431 whole entry): T1 sequence (whole entry)

[3] = target: T1, Parathyroid hormone/parathyroid hormone-related peptide receptor (Homo sapiens); test: as §2; assay type: functional, cell-based; outline: as §1
[4] = Solubility of the compound in PBS at pH 6.5 at 1 mM by HPLC-UV analysis; assay type: physicochemical; conditions: for solubility: buffer, pH 6.5, 1000 µM, BLD = below limit of detection; for solubility at 1000 µM: PBS, pH 6.5
Outline: (§3)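 A 1 mM DMSO stock (50 µL) was freeze-dried, then the residue taken up in 50 mM PBS pH 6.5 or FaSSIF pH 6.5. Sonicated 10 min, shaken 2 h, centrifuged, filtered. Filtrate concentration determined by HPLC-UV against each compound's calibration curve.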

[5] = Solubility of the compound in FaSSIF at 1 mM by HPLC-UV analysis; assay type: physicochemical; conditions: for solubility at 1000 µM: FaSSIF; outline: as §3
[6] = Intrinsic clearance in human liver microsomes assessed per mg protein at 1 uM after 30 mins in presence of NADPH by LC-MS/MS analysis; assay type: ADME, microsome; conditions: read-out: CLH
[7] = Intrinsic clearance in human liver microsomes assessed per mg protein at 1 uM after 30 mins in absence of NADPH by LC-MS/MS analysis; assay type: ADME, microsome; conditions: liver microsomes, read-out: CLH
Rattus norvegicus [8] = test: In vivo agonist activity at PTHR1 in Crl:CD(SD) rat TPTX model assessed as increase in serum calcium levels at 9 nmol/kg, sc administered as single dose measured after 24 hrs by o-cresolphthalein complexone method; assay type: functional, organism-based
Outline: (§4)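 Female 6-week-old Crl:CD(SD) rats after surgical TPTX; those with serum Ca <8.0 mg/dl at day 5 were used, and treatment began day 6. Single sc dose of hPTH(1-34) at 9 nmol/kg, or phosphate-citrate buffer pH 6.0 vehicle, n=5 per group. Jugular blood taken under isoflurane before dosing and at 0.5–24 h. Serum Ca measured by o-CPC, Pi by xanthine oxidase. Mean ± SEM.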

Rattus norvegicus [9] = test: In vivo agonist activity at PTHR1 in Crl:CD(SD) rat TPTX model assessed as decrease in serum phosphorus levels 9 nmol/kg, sc administered as single dose measured after 24 hrs by xanthine oxidase method; assay type: functional, organism-based; outline: as §4

SMILES	Activity [1] [%]	EC50 [2] [µM]	EC20 [3] [µM]	microsomal CLint at 1 µM [6] [µL/min/mg]	Activity (LLC-PK1)	further results
O=C1NC(c2ccccc2)=NC12CCN(S(=O)(=O)c1cccc(Cl)c1)CC2	1.9				inactive	
Cc1cc(N2CCNC2=O)cc(C)c1CCS(=O)(=O)N1CCC2(CC1)N=C(C1CCCCC1)NC2=O		> 1000	240	62	inactive	solubility [4]: Bld; solubility ([5]; simulated gi fluid, 1000 µM, BLD = below limit of detection): Bld; microsomal CLint at 1 µM [7]: 3.4 µL/min/mg
CC[C@H](C)[C@H](NC(=O)[C@H](CCC(=O)O)NC(=O)[C@H](CO)NC(=O)[C@@H](NC(=O)[C@@H](N)CO)C(C)C)C(=O)N[C@@H](CCC(N)=O)C(=O)N[C@@H](CC(C)C)C(=O)N[C@@H](CCSC)C(=O)N[C@@H](Cc1cnc[nH]1)C(=O)N[C@@H](CC(N)=O)C(=O)N[C@@H](CC(C)C)C(=O)NCC(=O)N[C@@H](CCCCN)C(=O)N[C@@H](Cc1cnc[nH]1)C(=O)N[C@@H](CC(C)C)C(=O)N[C@@H](CC(N)=O)C(=O)N[C@@H](CO)C(=O)N[C@@H](CCSC)C(=O)N[C@@H](CCC(=O)O)C(=O)N[C@@H](CCCNC(=N)N)C(=O)N[C@H](C(=O)N[C@@H](CCC(=O)O)C(=O)N[C@@H](Cc1c[nH]c2ccccc12)C(=O)N[C@@H](CC(C)C)C(=O)N[C@@H](CCCNC(=N)N)C(=O)N[C@@H](CCCCN)C(=O)N[C@@H](CCCCN)C(=O)N[C@@H](CC(C)C)C(=O)N[C@@H](CCC(N)=O)C(=O)N[C@@H](CC(=O)O)C(=O)N[C@H](C(=O)N[C@@H](Cc1cnc[nH]1)C(=O)N[C@@H](CC(N)=O)C(=O)N[C@@H](Cc1ccccc1)C(=O)O)C(C)C)C(C)C						Activity (Rattus norvegicus [8]): Active; Activity (Rattus norvegicus [9]): Active
O=C(O)c1ccc(C2=NC3(CCN(S(=O)(=O)c4cccc(Cl)c4)CC3)C(=O)N2)cc1	1.3				inactive	
C[C@H]1CC[C@H](C2=NC3(CCN(S(=O)(=O)c4cccc(Cl)c4)CC3)C(=O)N2)CC1	35				inactive	
O=C1NC(C2CCCCC2)=NC12CCN(S(=O)(=O)CCc1ccncc1)CC2			> 1000		inactive	
O=C1NC(c2ccc(Cl)cc2Cl)=NC12CCN(S(=O)(=O)c1cccc(Cl)c1)CC2	23	> 1000	530		inactive	
Cc1cc(N(C)C(N)=O)cc(C)c1CCS(=O)(=O)N1CCC2(CC1)N=C(C1CCCCC1)NC2=O		67	8.1	23	inactive	solubility at 1000 µM [4]: 290 µg/mL (≈ 576 µM); solubility at 1000 µM [5]: 450 µg/mL (≈ 893 µM)
O=C1NC(c2ccccc2Cl)=NC12CCN(S(=O)(=O)c1cccc(Cl)c1)CC2	18				inactive	
O=C1NC(C2CCCCC2)=NC12CCN(S(=O)(=O)Cc1ccccc1)CC2			> 1000		inactive	

Further lines, with some results ahead:

Activity [1] [%]	EC50 [2] [µM]	EC20 [3] [µM]	microsomal CLint at 1 µM [6] [µL/min/mg]	SMILES	Activity (LLC-PK1)	further results
45		140		O=C1NC(C2CCCCC2)=NC12CCN(S(=O)(=O)c1cccc(Cl)c1)CC2	inactive	
		150		O=C1NC(c2ccc(Cl)cc2Cl)=NC12CCN(S(=O)(=O)CCc1cccc3ccccc13)CC2	inactive	
	26	6.4	39	CC(=O)Nc1cc(C)c(CCS(=O)(=O)N2CCC3(CC2)N=C(C2CCCCC2)NC3=O)c(C)c1	inactive	solubility at 1000 µM [4]: 8 µg/mL (≈ 16.4 µM); solubility at 1000 µM [5]: 38 µg/mL (≈ 77.8 µM); microsomal CLint at 1 µM [7]: 18 µL/min/mg
		240		O=C1NC(C2CCCCC2)=NC12CCN(S(=O)(=O)CCc1ccccc1)CC2	inactive	
		220		O=C1NC(C2CCCCC2)=NC12CCN(S(=O)(=O)c1cccc3ccccc13)CC2	inactive	
		15	300	O=C1NC(C2CCCCC2)=NC12CCN(S(=O)(=O)CCc1cccc3ccccc13)CC2	inactive	solubility [4]: Bld; solubility at 1000 µM [5]: 3.1 µg/mL (≈ 6.83 µM)
1				O=C1NC(c2ccncc2)=NC12CCN(S(=O)(=O)c1cccc(Cl)c1)CC2	inactive	
22				O=C1NC(c2ccc(Cl)cc2)=NC12CCN(S(=O)(=O)c1cccc(Cl)c1)CC2	inactive	
	> 1000	30	100	Cc1ccccc1CCS(=O)(=O)N1CCC2(CC1)N=C(C1CCCCC1)NC2=O	inactive	solubility at 1000 µM [4]: 11 µg/mL (≈ 26.3 µM); solubility at 1000 µM [5]: 15 µg/mL (≈ 35.9 µM)
	50	11	46	CC(=O)Nc1ccc(CCS(=O)(=O)N2CCC3(CC2)N=C(C2CCCCC2)NC3=O)c(C)c1	inactive	solubility at 1000 µM [4]: 280 µg/mL (≈ 590 µM); solubility at 1000 µM [5]: 400 µg/mL (≈ 843 µM); microsomal CLint at 1 µM [7]: 33 µL/min/mg
